Cav3 T inh = Cav3.2 calcium influx blockers – cell-based, Fluo-4 calcium fluorescence, FDSS, MLSMR library, primary screen; Voltage-dependent T-type calcium channel subunit alpha-1H (Homo sapiens), O95180; actives 4% (n = 100,000); Cav3.2-expressing cells; stronger effect = lower value; B-score at 10 µM;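 active = single-dose well whose peak fluorescence ratio is a statistical outlier from its plate by either plate-standardised score or position-corrected B-score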
Plk1 PBD FP = Plk1 polo box domain binding inhibitors, primary screen, biochemical, fluorescence polarization; inhibition, %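 (tested at about 20 µM)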; actives 0.13% (n = 97,000); AID 693, 2007; Plk1 PBD phosphopeptide binding; Serine/threonine-protein kinase PLK1 (Homo sapiens), P53350; in the data active = inhibition above about 34%, passing the limit was not always enough
Rev-RRE block = HIV-1 Rev-RRE binding inhibitors, primary screen, biochemical, FRET, protein-RNA interaction | Rev peptide-RRE RNA binding | P05866 | inhibition, % at 8 µM | actives 0.79% (n = 97,000) | AID 704, 2007;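 active = inhibition above the screen-wide mean plus 3 SD, cut at about 35% in these data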;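 note: 0% = median DMSO wells and 100% = median Neomycin B control wells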
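System: Cy5-labelled duplex RRE RNA binding fluorescein-labelled HIV Rev peptide; Signal: fluorescein-to-Cy5 FRET, 480 nm excitation; Also added: labelled Rev peptide; Compound: one concentration, 8 µM nominal; Buffer or medium: HEPES pH 7.5 salt buffer with EDTA; Read-out: % inhibition of FRET ratio versus controls; Schedule: 5 min preincubation and 15 min binding, 25 °C.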
FAK blocker = FAK kinase inhibitors, primary screen, biochemical; Focal adhesion kinase 1 (Homo sapiens), Q05397; biochemical FAK kinase activity assay; inhibition, %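 (tested at 7 µM)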; actives 0.84% (n = 97,000); in the data active = inhibition above about 19%;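 note: 0% = DMSO and 100% = reference compound high control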
Target sequence (Q05397 whole entry, looked up): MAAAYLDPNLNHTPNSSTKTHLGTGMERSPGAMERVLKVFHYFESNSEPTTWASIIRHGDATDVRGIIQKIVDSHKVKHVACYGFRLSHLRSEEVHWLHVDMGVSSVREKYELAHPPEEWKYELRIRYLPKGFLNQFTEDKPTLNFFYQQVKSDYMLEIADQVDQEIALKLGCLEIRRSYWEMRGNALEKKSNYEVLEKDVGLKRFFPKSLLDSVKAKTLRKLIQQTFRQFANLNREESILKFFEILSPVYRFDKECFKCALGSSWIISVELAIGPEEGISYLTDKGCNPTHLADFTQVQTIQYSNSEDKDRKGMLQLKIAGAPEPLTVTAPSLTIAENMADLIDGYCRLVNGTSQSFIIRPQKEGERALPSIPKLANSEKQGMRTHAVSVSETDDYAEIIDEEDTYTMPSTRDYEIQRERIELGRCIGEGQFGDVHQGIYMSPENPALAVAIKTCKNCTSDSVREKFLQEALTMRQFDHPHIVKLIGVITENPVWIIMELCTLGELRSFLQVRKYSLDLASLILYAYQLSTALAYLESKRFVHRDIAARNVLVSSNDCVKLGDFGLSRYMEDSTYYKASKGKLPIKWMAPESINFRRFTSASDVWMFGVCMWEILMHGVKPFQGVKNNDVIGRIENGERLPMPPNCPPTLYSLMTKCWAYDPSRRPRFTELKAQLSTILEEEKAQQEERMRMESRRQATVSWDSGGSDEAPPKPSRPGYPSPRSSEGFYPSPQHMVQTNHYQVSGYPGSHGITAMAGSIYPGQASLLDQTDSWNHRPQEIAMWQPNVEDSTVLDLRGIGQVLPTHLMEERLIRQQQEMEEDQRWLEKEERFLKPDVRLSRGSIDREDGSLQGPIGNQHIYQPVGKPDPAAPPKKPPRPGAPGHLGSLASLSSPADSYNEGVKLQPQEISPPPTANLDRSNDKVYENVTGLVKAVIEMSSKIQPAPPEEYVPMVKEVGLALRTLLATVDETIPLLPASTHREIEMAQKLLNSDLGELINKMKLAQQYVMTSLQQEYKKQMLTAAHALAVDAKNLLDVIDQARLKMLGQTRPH
PLK1 inh = human PLK1 kinase inhibitors, primary screen, biochemical, TR-FRET; Serine/threonine-protein kinase PLK1 (Homo sapiens), P53350; recombinant PLK1 kinase, TR-FRET peptide phosphorylation; inhibition, % at 10 µM; actives 0.53% (n = 97,000); AID 619, 2007;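 active = inhibition of 50% or more in the single-concentration screen; inactive = inhibition below 50%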;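 note: 0% = DMSO max control and 100% = H-89 dihydrochloride min control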
EphB4 ephrin blk = EphB4-ephrin-B2 interaction antagonists, primary screen, biochemical, TNYL-RAW peptide probe, fluorescence polarization. actives 0.15% (n = 97,000). EphB4 LBD / TNYL-RAW-Alexa532 peptide. inhibition, % at 7 µM. Ephrin type-B receptor 4 (Homo sapiens), P54760;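 active = inhibition above the screen-wide mean inhibition plus 3 SD, cut at about 15% in these data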;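 note: 0% = DMSO wells and 100% = excess unlabeled TNYL-RAW peptide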
The depositor's hits bear a star; · = no result shown. Most compounds without a hit are left out; they make up all but 5.3% or so of the library.

SMILES	Cav3 T inh	Plk1 PBD FP	Rev-RRE block	FAK blocker	PLK1 inh	EphB4 ephrin blk
CCCc1[nH]nc2c1C(c1ccc(OC)c(Cn3nnc4ccccc43)c1)C(C#N)=C(N)O2 (centres undefined)	-1.1	-9	14	3	7	17*
CCOC(=O)C1CCCN(CC(=O)NC2=Nc3ccccc3N=C(C)C2c2ccccc2)C1 (centres undefined)	-6.2*	-3	-4	0	-2	0
Cc1ccc(-n2ncc3c(=O)n(CC(=O)N4CCCCCC4)cnc32)cc1	0.46	-25	10	7	4	16*
COc1cccc(C2C=C(c3ccc(Br)s3)Nc3ncnn32)c1OC (centres undefined)	-0.65	·	·	·	·	·
COc1ccc2nc(NC(=O)C3CCCN3S(=O)(=O)c3ccc(C)cc3)sc2c1 (centres undefined)	-3.7*	0	14	-1	-2	0
CCOC(=O)c1ccc(NC(=O)CCc2nc(-c3ccccc3)no2)cc1	-2.5	·	·	·	·	·
CC1Cc2ccccc2N1C(=O)c1cnc2sccn2c1=O (centres undefined)	0.097	-18	6	0	-4	3
CCCCOCCCNC(=O)COc1ccccc1	0.45	-22	-2	-1	-13	0
CCOC(=O)c1cc2oc(C(c3nnnn3C3CCCCC3)N3CCOCC3)cc2[nH]1 (centres undefined)	-3.5*	0	6	3	-18	4
CCOC(=O)[C@@H]1[C@H]2COc3ccccc3[C@@H]2N2C(=O)N(c3cccc(F)c3)C(=O)[C@]12C	0.4	·	·	·	·	·
COc1cc2c(O)c3c(c(-c4ccc5c(c4)OCO5)c2cc1OC)C(=O)OC3	-4.2*	18	3	2	-14	0
O=C(CCS(=O)(=O)c1ccc(Br)cc1)N1CCN(c2ccccc2Cl)CC1	-5.7*	-14	12	-1	-11	3
CCNc1nc(NC(C)C)nc(N(C#N)CCOc2ccc(Cl)cc2Cl)n1	-9.4*	-17	6	7	-11	-7
CCN(CC)S(=O)(=O)c1cc(NC(=O)C(=O)c2c(-c3ccccc3)cc3ccccn23)ccc1C	-4.6*	-2	9	-2	-9	3
O=C(c1ccc(CS(=O)(=O)c2ccc(Br)cc2)o1)N1CCCC1	-0.008	-2	7	7	69*	3
CCC(C)Sc1nnc(CSc2nc3nc(C)cc(C)n3n2)o1 (centres undefined)	1	16	0	1	-6	-3
COc1ccc(Br)cc1C1SCCN1S(C)(=O)=O (centres undefined)	-0.038	7	1	1	-11	-7
Cc1cccc(C)c1NC(=O)C(=O)NCCOc1ccc(Cl)cc1	-3.6*	20	6	-4	-10	2
CC(=O)n1cc([C@H]2C=C(C(=O)N3CCN(Cc4ccccc4)CC3)O[C@@H](OCc3ccc(CO)cc3)C2)c2ccccc21	0.013	·	·	·	·	·
Cn1ncc(N)c1C(=O)Nc1cccc(C(F)(F)F)c1	0.1	·	·	·	·	·
CCn1nnc(-c2ccccc2NC(=O)c2cnccn2)n1	1.1	0	-4	4	0	-2
Cc1cccc2[nH]c3c(N4CCC5(CC4)OCCO5)ncnc3c12	1.5	-15	4	6	-10	12
COc1ccc(CCNC(=O)c2nnc(Cc3ccc(Cl)cc3)o2)cc1OC	-3.6*	8	7	-2	-3	-6
COC(=O)c1cc[n+](CC(=O)c2ccccc2)cc1	-0.86	-8	2	0	-8	1
COc1ccc(CONS(=O)(=O)c2ccc(NC(C)=O)cc2)cc1Cl	1	-25	6	-1	2	9
SMILES	Cav3 T inh	Plk1 PBD FP	Rev-RRE block	FAK blocker	PLK1 inh	EphB4 ephrin blk
COc1ccc(N(CC(=O)NCCSc2ccccn2)S(C)(=O)=O)cc1Cl	1.8	6	2	5	5	-2
Cc1ccc(C(=O)NCc2ccc3c(c2)OCO3)cc1S(=O)(=O)N1CCCCC1	-7.4*	14	7	1	-2	6
Cc1ccc(-c2noc(CSc3nnc(Cc4ccccc4)n3-c3cccc(C)c3)n2)cc1	-3.3	12	7	-1	-6	4
CC1CCN(c2ccc3c(c2)S(=O)(=O)c2ccccc2C3=O)CC1	-2.2	·	·	·	·	·
COc1ccccc1-c1nnc(SCC(=O)c2ccc(C3CCCCC3)cc2)n1Cc1ccco1	-4.7*	-9	2	1	-12	6
Cn1c(=O)c2ncn(CC(=O)Nc3cccc(-c4nc5ccccc5s4)c3)c2n(C)c1=O	0.066	-4	1	10	0	2
CC(=O)n1cc(C(C[N+](=O)[O-])SCCN)c2ccccc21 (centres undefined)	-3.8*	3	3	-2	1	-5
CCOC(=O)c1c(-c2ccccc2)csc1NC(=O)C1CCCO1 (centres undefined)	0.033	12	14	3	-7	-1
C=CCOC(=O)C1=C[C@@H](c2ccc(C(F)(F)F)cc2)C[C@@H](OCc2ccc(CO)cc2)O1	-0.65	·	·	·	·	·
CC(C)(C)/C(O)=C(/C#N)c1nc2ccccc2[nH]1	·	-10	5	-1	-25	-5
O=C(c1ccco1)N(CC1CCCO1)c1nc(-c2ccccc2)cs1 (centres undefined)	-3.1*	-3	14	3	-5	-7
Cc1ccc(N(CC(=O)Nc2cc(Cl)ccc2Oc2ccccc2)S(C)(=O)=O)cc1C	-5.9*	-35	3	0	-8	1
Cc1cccc(N(CC(=O)N/N=C/c2cc([N+](=O)[O-])ccc2Cl)S(C)(=O)=O)c1C	-5.5*	0	18	12	-5	6
COc1ccccc1NC(=O)Cn1c(=O)n2nc(C)nc2c2ccccc21	0.68	9	1	-1	3	-2
COc1ccc(C2C=C(c3ccc(C)c(C)c3)Nc3ncnn32)c(OC)c1OC (centres undefined)	-1.1	-4	9	1	67*	4
O=C(Nc1nc(-c2cccs2)cs1)c1cccc(S(=O)(=O)N2CCCCC2)c1	-9.2*	-4	2	-2	-2	1
COc1ccc2c(c1OC)C(=O)N1N=C(c3ccc(O)cc3)CC21 (centres undefined)	0.1	0	0	-4	-6	-16
CC1(C)Cc2cccc(OCC(=O)Nc3cc(C(F)(F)F)ccc3N3CCOCC3)c2O1	-1.8	-2	11	-1	-33	-5
CCC(CC)c1nnc(NC(=O)CCCN2C(=O)c3ccccc3C2=O)s1	1.1	22	5	1	-3	0
O=c1c2ccccc2nc(-c2ccc(Cl)cc2)n1C1CCS(=O)(=O)C1 (centres undefined)	-4.2*	-9	5	4	-7	-1

High-throughput results (PubChem BioAssay)
